# Source: PubChem BioAssay
# Cneo AK release: Cryptococcus neoformans cell lysis inducers, primary screen, AK release luminescence, single concentration; C. neoformans lysis, adenylate kinase release luminescence, 4 h; normalised: neutral wells 0, clomiphene wells 100; lysis activity, % at 15 µM; hit rate 0.2% among 360,000; AID 651654, 2012;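 active means mean lysis activity across replicates of at least 80%, whatever share of replicates individually reach that level; inactive means mean lysis activity below 80%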
#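 Material – Cryptococcus neoformans yeast cells · Quantity – 5 × 10^6 yeast cells/mL · Buffer or medium – YPD medium · Compound – single dose · Timing – 4 h static compound exposure, 37 °C, read 1 h post-reagent · Signal – adenylate kinase release luminescence · Read-out basis – lysis from increased AK signal · Benchmarks – Clomiphene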
# PglD inh: C. jejuni PglD acetyltransferase inhibitors, primary screen, biochemical, DTNB colorimetric, single point. UDP-N-acetylbacillosamine N-acetyltransferase PglD (Campylobacter jejuni). purified PglD enzyme, DTNB colorimetric CoA detection. inhibition, % at 12.5 µM. hit rate 0.098% among 360,000; in the data active means inhibition above about 16%, passing the limit was not always enough; inconclusive means no clear call, values can overlap the other calls
# rRNA inh HTS: reduced GFP signal of wild-type E. coli, primary screen, bacterial rRNA inhibitor project, GFP/RFP fluorescence, OD600, single point. E. coli WT GFP vs humanized-ribosome RFP mutants, 24 h; stronger effect = lower value; DMSO median 0, no signal -100. GFP signal change (wild-type ribosome), % (no concentration beside the values). hit rate 1.6% among 350,000. AID 720706, 2013;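 active means significant combined selectivity score with lowered wild-type GFP, culture density cut under 30%, mutant RFP and density less affected; inactive means any of these conditions unmet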
# FGF22 binding-1: binders of human FGF22 protein, primary screen, FGF22 synaptogenesis inhibitor project, biophysical, thermal shift, single point; Fibroblast growth factor 22 (Homo sapiens), Q9HCT0; recombinant FGF22 thermal shift, SYPRO orange fluorescence; percent of sucrose octasulfate shift, DMSO zero; activity (Tm shift, normalised), % at 9.99 µM; hit rate 1.5% among 340,000; AID 651658, 2012;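 active means mean Tm shift, scaled 0 neutral to 100 positive control, at about 1.3% or above, every replicate too, limit read from the data; inconclusive means no clear call, values can overlap the other calls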
# Target sequence (Q9HCT0 whole entry, looked up): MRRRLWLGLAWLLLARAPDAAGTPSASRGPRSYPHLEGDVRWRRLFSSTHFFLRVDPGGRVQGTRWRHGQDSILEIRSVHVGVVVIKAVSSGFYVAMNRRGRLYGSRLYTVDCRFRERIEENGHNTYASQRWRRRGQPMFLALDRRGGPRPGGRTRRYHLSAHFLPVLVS
# Vif inh: HIV Vif self-association inhibitors, primary screen, imaging, HEK293T, single point | HEK293T cells, Vif self-association by quenched fluorescence, 24 h | inhibition, % at 7.49 µM | hit rate 0.35% among 340,000; in the data active means inhibition above about 50%, passing the limit was not always enough; inconclusive means no clear call, values can overlap the other calls; inactive means below about 31%
# PGC1a acetyl inh: inhibitors of PGC1a acetylation signal, primary screen, cell-based, U2OS, AlphaScreen, inhibitor mode | AlphaScreen anti-acetyl-lysine; with virally co-expressed GCN5 acetyltransferase | inhibition, % at 15.6 µM | hit rate 0.17% among 350,000;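 active means every replicate shows inhibition of at least 40%; inconclusive means mean inhibition at least 40% but some replicate below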;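 further: 0% = neutral control wells and 100% = positive control wells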
# FGF22 binding-2: binders of human FGF22 protein, dose response, FGF22 synaptogenesis inhibitor project, biophysical, thermal shift, cherry-pick retest; shares compounds with FGF22 binding-1; thermal shift activity, °C (ΔTm) at 38 µM; recombinant FGF22 thermal shift, SYPRO orange fluorescence; hit rate 2% among 1,000;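 active means fitted rise in melting shift crosses a set limit at or below the top valid dose tested; inconclusive means flat fit at mid-level activity, or a poor quality fit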
# FGF22 TSA: binders of human FGF22 protein, dose response, FGF22 synaptogenesis inhibitor project, biophysical, thermal shift, dry powder; Thermal shift assay, SYPRO orange, melting temperature shift; shares compounds with FGF22 binding-1; Tm shift (activity), % at 38 µM; 50 tested, under 10 active; AID 743017, 2013;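 active means compounds whose fitted dose curve of melting temperature shift rises past a set threshold within the tested doses; inconclusive means flat curve at moderate activity, or poor curve fit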
# TSA no protein: compound-only thermal shift signal without protein, dose response, artefact control for FGF22 binder project, biochemical, cherry-picked samples, RT-PCR instrument. shares compounds with FGF22 binding-1. compound-only SYPRO orange thermal shift counter-screen, no protein. AC50, µM (highest dose often 38 µM). hit rate 2% among 1,000;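 active means rising signal whose fitted curve reaches the 0.54 level within the top valid dose, showing a melting point, actives reach about 13 µM in these data; inactive means the rest, including activity in the opposite direction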; further: value is where the raw curve crosses a fixed level and not half-maximal
# * = called active by the depositor; i = inactive; ? = inconclusive; / = no result given; ! = not active in a repeat; [ ] = remark or other dose. Sampled rows, rich in hits. Any-hit rate of the full collection: about 2.9%.
SMILES,Cneo AK release,PglD inh,rRNA inh HTS,FGF22 binding-1,Vif inh,PGC1a acetyl inh,FGF22 binding-2,TSA no protein,others
COc1ccc(NC(=O)N(C)C[C@@H]2Oc3ccc(NS(=O)(=O)c4cccs4)cc3CC(=O)N([C@H](C)CO)C[C@H]2C)cc1,0,0,5,28*,/,2,-0.011,i,
O=[N+]([O-])c1ccc(/C=N/Nc2ccc3ccccc3c2)o1,-2,-1,2,2.1*,2,/,-0.088,i,
COc1ccc2c(c1)C1=NN(/C(C)=C/C(C)=O)C(c3ccc(F)cc3)C1CC2 (stereo not given),-8,2,-27,0,2,11,/,/,
CCOc1ccc(/C=N/O)cc1,-8,-6,/,/,/,/,/,/,
O=C(N[C@H]1CC[C@@H](CCNS(=O)(=O)c2ccc(F)cc2)O[C@H]1CO)c1ccccn1,-4,1,0,1.4*,/,8,0.003[42 µM],i,
O=C(O)C1CCC(CNCc2ccccc2Cl)CC1 (stereo not given),/,/,18,0,-7,/,/,/,
Cc1ccc(NC(=O)CSc2nnc(-c3cc(C)on3)o2)cc1,-1,0,-1,0,-5,-3,/,/,
O=C(NCc1ccccc1)c1sc(=S)n2c1[nH]c(=O)c1ccccc12,0,0,/,/,-5,/,/,/,
O=C(c1ccccc1F)N1CC(=O)N2[C@@H](CO)[C@H](c3ccc(-c4ccc(F)cc4)cc3)[C@@H]2C1,/,/,-3,1.8*,/,-9,0.14[42 µM],i,
O=C(NCc1ccc(Cl)cc1)c1n[nH]c([N+](=O)[O-])c1Cl,/,/,-15*,4.2*,3,/,0.34,i,
O=C(N/N=C/c1ccncc1)c1cc2ccccc2o1,/,/,1,1.8*,2,/,0.023,i,
C[C@@H]1CN([C@@H](C)CO)C(=O)Cc2cc(NC(=O)CCCN(C)C)ccc2O[C@@H]1CN(C)S(=O)(=O)c1cccs1,0,-1,1,0,/,1,/,/,
Nc1cccc(-c2nc3ccc(C(=O)c4ccccc4)cc3[nH]2)c1,-3,4,-35,13*,2,/,0.031,i,FGF22 TSA=0
O=C(NCCc1ccc2c(c1)OCCO2)c1cccc(F)c1,/,/,4,1.6*,0,/,-0.047,i,
CO[C@@H]1CN(C)C(=O)c2ccc(NS(C)(=O)=O)cc2OC[C@H](C)N(C(=O)c2ccc3c(c2)OCO3)C[C@H]1C,-3,1,-1,/,/,1,/,/,
O=S(=O)(/N=C(/Nc1nccs1)c1ccc(F)cc1)c1ccccc1,-1,2,10,38*,-6,4,-0.062,i,
Cc1ccc(C(=O)O/N=C2\CCCc3ccccc32)cc1,11,-1,/,/,9,2,/,/,
CC(C)NC(=O)N(C)C[C@H]1Oc2ccc(NC(=O)Cc3ccccc3)cc2C(=O)N([C@@H](C)CO)C[C@@H]1C,-3,-1,1,0,/,1,/,/,
O=[N+]([O-])c1ccc2nc(-c3ccccc3)[nH]c2c1,-7,1,15,1.7*,-2,/,-0.04,i,
Cc1ccc(NC(=O)CC2S/C(=N/N=C/c3ccco3)NC2=O)cc1Cl (stereo not given),/,/,4,0,6,/,/,/,
CC(C)C(=O)N(Cc1ccccc1)c1ccccn1,-3,-2,/,/,6,-1,/,/,
C[C@H](CO)N1C[C@H](C)[C@H](CN(C)S(=O)(=O)c2cn(C)cn2)OCCCC[C@H](C)Oc2ccc(NC(=O)Nc3ccc(F)cc3)cc2C1=O,15,-8,-3,/,/,-3,/,/,
Cc1noc(C)c1S(=O)(=O)Nc1ccc2c(c1)C(=O)N([C@H](C)CO)C[C@H](C)[C@@H](CN(C)S(=O)(=O)c1ccc(F)cc1)OCCCC[C@@H](C)O2,-1,10,1,0,/,-2,/,/,
CCC(C)N(C(=O)COc1ccc(-c2nnco2)cc1)C1CCS(=O)(=O)C1 (stereo not given),-1,-1,7,36*,-23,-1,-0.045,i,
C[C@@H]1CN([C@@H](C)CO)C(=O)c2cc(NS(=O)(=O)c3ccc(Cl)cc3)ccc2O[C@@H]1CN(C)S(=O)(=O)c1ccc(F)cc1,3,3,-1,2.9*,/,-19,0.18[42 µM],i,
SMILES,Cneo AK release,PglD inh,rRNA inh HTS,FGF22 binding-1,Vif inh,PGC1a acetyl inh,FGF22 binding-2,TSA no protein,others
Cc1ccc(NC2=C(Cl)C(=O)c3ccccc3C2=O)cc1,3,-2,11,0,2,?,/,/,
COC(=O)NNC(=O)c1ccc(Cl)cc1Cl,/,/,/,0,-5,/,/,/,
O=C(c1cccc(NC2=NC3CS(=O)(=O)CC3S2)c1)N1CCN(c2ncccn2)CC1 (stereo not given),-2,2,5,12*,-3,-4,-0.25,i,
C[C@H](CO)N1C[C@H](C)[C@H](CN(C)C(=O)Nc2ccc(C(F)(F)F)cc2)Oc2cc(-c3ccncc3)ccc2S1(=O)=O,0,2,-5,1.4*,/,2,-0.2[42 µM],i,
S=C(Nc1ccc(Cl)cc1)Nc1ccc2cn[nH]c2c1,/,/,-53,1.9*,1,14,0.26,i,
O=C(NCC(F)(F)F)[C@@H]1[C@@H](CO)[C@@H]2Cn3c(cccc3=O)[C@@H]2N1C(=O)C1CCCC1,2,4,-2,0,/,/,/,/,
Cc1cccnc1NC(=O)CCCN1C(=O)c2ccccc2C1=O,1,2,11,17*,17,7,0.22,i,
CO[C@@H]1CN(C)C(=O)c2ccc(NC(=O)c3nc4ccccc4s3)cc2OC[C@@H](C)N(Cc2cncnc2)C[C@H]1C,-4,-4,-10,0,/,4,/,/,
